Assay results: ChEMBL document CHEMBL1127320, “Dual-action cephalosporins incorporating a 3'-tertiary-amine-linked quinolone” (J Med Chem, 1994)
≈ marks a conversion by molar mass, not a printed value.

Legend:
Citrobacter freundii = assay: In vitro minimum inhibitory concentration was measured against Citrobacter freundii BS-16 (beta lactamase producer) strain.; assay type: functional
How it was run: (§1)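 MICs were determined by agar dilution with 2-fold dilutions giving final 128–0.0156 µg/mL, extended to 0.000977 µg/mL where needed. Streptococci were tested on brain heart infusion agar plus 20 units/mL catalase, Proteus on Mueller-Hinton with 3% agar, and others on Mueller-Hinton agar. Inocula were 100-fold-diluted overnight cultures, about 3 × 10^4 CFU/spot, read after overnight incubation at 36 °C.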

Escherichia coli [1] = assay: In vitro minimum inhibitory concentration was measured against Escherichia coli 257 strain.; assay type: functional
How it was run: (§2)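 Streptococci were tested on brain heart infusion agar plus 20 units/mL catalase, Proteus on Mueller-Hinton with 3% agar, and others on Mueller-Hinton agar. Inocula were 100-fold-diluted overnight cultures, about 3 × 10^4 CFU/spot, read after overnight incubation at 36 °C.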

Escherichia coli [2] = assay: In vitro minimum inhibitory concentration was measured against Escherichia coli ATCC 25922 strain.; assay type: functional; how it was run: as §2
Escherichia coli [3] = assay: In vitro minimum inhibitory concentration was measured against Escherichia coli TEM-1 (Beta lactamase producer) strain.; assay type: functional; how it was run: as §2
Enterococcus faecalis = assay: In vitro minimum inhibitory concentration was measured against Enterococcus faecalis ATCC 29212 strain.; assay type: functional; how it was run: as §2
Enterobacter cloacae [4] = assay: Bacterial challenge for systemic murine infection against Enterobacter cloacae 5699; assay type: functional
How it was run: (§3)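 Mouse protection test in CD1 Swiss albino mice (18-20 g). Mice were infected intraperitoneally with 0.5 mL of diluted bacterial suspension. A single subcutaneous dose at the dorsal neck base was given within 5 min, with doses from 250 to 0.05 mg/kg. Six mice per group were used. ED50 was obtained by the Reed-Muench method.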

Enterobacter cloacae [5] = assay: In vitro minimum inhibitory concentration was measured against Enterobacter cloacae 5699 strain.; assay type: functional
Enterobacter cloacae [6] = assay: In vitro minimum inhibitory concentration was measured against Enterobacter cloacae p99 (beta lactamase producer) strain.; assay type: functional
Klebsiella pneumoniae [7] = assay: Bacterial challenge for systemic murine infection against Klebsiella pneumoniae A; assay type: functional; how it was run: as §3
Klebsiella pneumoniae [8] = assay: In vitro minimum inhibitory concentration was measured against Klebsiella pneumoniae A strain.; assay type: functional; how it was run: as §2
Micrococcus luteus = assay: In vitro minimum inhibitory concentration was measured against Micrococcus luteus ATCC 9341 strain.; assay type: functional; how it was run: as §2
[9] = molecular target: T1, Penicillin-binding protein 1A (Escherichia coli K-12) (UniProt P02918); assay: Affinity for penicillin binding protein 1a of Escherichia coli UB1005 (DC0) was evaluated.; parameters: unit not given here
T1 sequence (whole entry): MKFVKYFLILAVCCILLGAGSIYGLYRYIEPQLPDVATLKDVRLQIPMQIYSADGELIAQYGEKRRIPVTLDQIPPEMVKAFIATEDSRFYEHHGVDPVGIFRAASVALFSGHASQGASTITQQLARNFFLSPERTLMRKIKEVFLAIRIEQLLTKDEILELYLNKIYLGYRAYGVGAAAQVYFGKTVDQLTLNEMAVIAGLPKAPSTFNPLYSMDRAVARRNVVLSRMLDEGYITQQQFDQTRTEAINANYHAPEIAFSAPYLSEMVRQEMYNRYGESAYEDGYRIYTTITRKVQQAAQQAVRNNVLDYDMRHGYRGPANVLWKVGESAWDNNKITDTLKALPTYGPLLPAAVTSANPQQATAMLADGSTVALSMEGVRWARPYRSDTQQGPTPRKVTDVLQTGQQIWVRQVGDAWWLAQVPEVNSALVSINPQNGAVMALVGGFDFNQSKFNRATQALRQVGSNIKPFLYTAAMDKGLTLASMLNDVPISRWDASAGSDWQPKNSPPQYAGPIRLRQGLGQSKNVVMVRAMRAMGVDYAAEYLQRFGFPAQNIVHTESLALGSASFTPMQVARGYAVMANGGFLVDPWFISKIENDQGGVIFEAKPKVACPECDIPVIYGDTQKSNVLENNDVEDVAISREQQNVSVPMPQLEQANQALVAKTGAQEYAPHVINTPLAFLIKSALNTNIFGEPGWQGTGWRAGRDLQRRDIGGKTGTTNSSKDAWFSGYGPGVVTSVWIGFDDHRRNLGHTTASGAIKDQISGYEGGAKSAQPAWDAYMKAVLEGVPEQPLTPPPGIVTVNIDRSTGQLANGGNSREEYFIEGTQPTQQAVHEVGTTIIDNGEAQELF
How it was run: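 Solubilised membranes from sonicated E. coli UB1005 served as the binding-protein source. Binding was read as inhibition of [14C]penicillin G binding.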

Pseudomonas aeruginosa [10] = assay: In vitro minimum inhibitory concentration was measured against Pseudomonas aeruginosa 18S/H strain.; assay type: functional; how it was run: as §2
Pseudomonas aeruginosa [11] = assay: In vitro minimum inhibitory concentration was measured against Pseudomonas aeruginosa 8780 strain.; assay type: functional; how it was run: as §2
Proteus vulgaris = assay: In vitro minimum inhibitory concentration was measured against Proteus vulgaris 1028BC (beta lactamase producer) strain.; assay type: functional; how it was run: as §2
Pseudomonas aeruginosa [12] = assay: Bacterial challenge for systemic murine infection against Pseudomonas aeruginosa 8780; assay type: functional
How it was run: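 Mouse protection test in CD1 Swiss albino mice (18-20 g) infected intraperitoneally with 0.5 mL of diluted bacterial suspension. Subcutaneous doses (250 to 0.05 mg/kg) were given immediately after infection and again 3 h later. Six mice per group were used. ED50 was obtained by the Reed-Muench method.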

Serratia marcescens [13] = assay: In vitro minimum inhibitory concentration was measured against Serratia marcescens 1071(beta lactamase producer) strain.; assay type: functional; how it was run: as §2
Staphylococcus aureus [14] = assay: Bacterial challenge for systemic murine infection against Staphylococcus aureus Smith; assay type: functional
Streptococcus pneumoniae = assay: Bacterial challenge for systemic murine infection against Streptococcus pneumoniae 6301; assay type: functional
Serratia marcescens [15] = assay: Bacterial challenge for systemic murine infection against Serratia marcescens SM; assay type: functional; how it was run: as §3
Staphylococcus aureus [16] = assay: In vitro minimum inhibitory concentration was measured against Staphylococcus aureus 67-0 (Methicillin resistant) strain.; assay type: functional
Staphylococcus aureus [17] = assay: In vitro minimum inhibitory concentration was measured against Staphylococcus aureus 753 (Methicillin resistant) strain.; assay type: functional
Staphylococcus aureus [18] = assay: In vitro minimum inhibitory concentration was measured against Staphylococcus aureus smith strain.; assay type: functional
Escherichia coli [19] = assay: Minimum inhibitory concentration for DC2, a permeability mutant; how it was run: as §1
Escherichia coli [20] = assay: Minimum inhibitory concentration against E. coli UB1005 (DC0)

Row | Structure (SMILES) | MIC (Citrobacter freundii) [µg/mL] | MIC (Escherichia coli [1]) [µg/mL] | MIC (Escherichia coli [2]) [µg/mL] | MIC (Escherichia coli [3]) [µg/mL] | MIC (Enterococcus faecalis) [µg/mL] | LD50 (Enterobacter cloacae [4]) | MIC (Enterobacter cloacae [5]) [µg/mL] | MIC (Enterobacter cloacae [6]) [µg/mL] | LD50 (Klebsiella pneumoniae [7]) | MIC (Klebsiella pneumoniae [8]) [µg/mL] | MIC (Micrococcus luteus) [µg/mL] | Binding affinity [9] | MIC (Pseudomonas aeruginosa [10]) [µg/mL] | MIC (Pseudomonas aeruginosa [11]) [µg/mL] | MIC (Proteus vulgaris) [µg/mL] | LD50 (Pseudomonas aeruginosa [12]) | MIC (Serratia marcescens [13]) [µg/mL] | LD50 (Staphylococcus aureus [14]) | LD50 (Streptococcus pneumoniae) | LD50 (Serratia marcescens [15]) | further results
1 | CO/N=C(\C(=O)N[C@@H]1C(=O)N2C(C(=O)O)=C(CN3CCN(c4cc5c(cc4F)c(=O)c(C(=O)O)cn5C4CC4)CC3)CS[C@H]12)c1csc(N)n1 | 0.125 (≈ 0.172 µM) | 0.125 (≈ 0.172 µM) | 0.125 (≈ 0.172 µM) | 0.25 (≈ 0.344 µM) | 4 (≈ 5.5 µM) | 7055 | 0.5 (≈ 0.688 µM) | 0.125 (≈ 0.172 µM) | >10000 | 1 (≈ 1.38 µM) | 0.125 (≈ 0.172 µM) | > 100 | 2 (≈ 2.75 µM) | 8 (≈ 11 µM) | 0.25 (≈ 0.344 µM) | >10000 | 1 (≈ 1.38 µM) | >8 | >10000 | 27 | MIC (Staphylococcus aureus [16]): 8 µg/mL (≈ 11 µM); MIC (Staphylococcus aureus [17]): 4 µg/mL (≈ 5.5 µM); MIC (Staphylococcus aureus [18]): 4 µg/mL (≈ 5.5 µM); MIC (Escherichia coli [19]): 0.063 µg/mL (≈ 0.0867 µM); MIC (Escherichia coli [20]): 1 µg/mL (≈ 1.38 µM)
2 | CO/N=C(\C(=O)N[C@@H]1C(=O)N2C(C(=O)O)=C(COC(C)=O)CS[C@H]12)c1csc(N)n1 [CEFOTAXIME] | 32 (≈ 70.3 µM) | 0.031 (≈ 0.0681 µM) | 0.063 (≈ 0.138 µM) | 0.063 (≈ 0.138 µM) | 0.25 (≈ 0.549 µM) | 50 | 0.125 (≈ 0.274 µM) | 64 (≈ 141 µM) | 45 | 0.031 (≈ 0.0681 µM) | 0.031 (≈ 0.0681 µM) | 0.1 | 128 (≈ 281 µM) | 16 (≈ 35.1 µM) | > 128 | >250 | 32 (≈ 70.3 µM) | 6 | 69 | <25 | MIC (Staphylococcus aureus [16]): > 128 µg/mL; MIC (Staphylococcus aureus [17]): > 128 µg/mL; MIC (Staphylococcus aureus [18]): 2 µg/mL (≈ 4.39 µM); MIC (Escherichia coli [19]): < 0.016 µg/mL; MIC (Escherichia coli [20]): 0.031 µg/mL (≈ 0.0681 µM)
